Measured values reported in ChEMBL document CHEMBL1811752, “Synthesis and pharmacological characterization of bicyclic triple reuptake inhibitor 3-aryl octahydrocyclopenta[c]pyrrole analogues” (J Med Chem, 2011).

What was measured:
[1] = target: Sodium-dependent serotonin transporter (Homo sapiens, UniProt P31645); assay: Inhibition of serotonin reuptake at SERT expressed in HEK293 cells; type: cell-based
[2] = target: Sodium-dependent noradrenaline transporter (Homo sapiens, UniProt P23975); assay: Inhibition of norepinephrine reuptake at NET expressed in MDCK cells; type: cell-based
Sequence of Sodium-dependent noradrenaline transporter (P23975 whole entry): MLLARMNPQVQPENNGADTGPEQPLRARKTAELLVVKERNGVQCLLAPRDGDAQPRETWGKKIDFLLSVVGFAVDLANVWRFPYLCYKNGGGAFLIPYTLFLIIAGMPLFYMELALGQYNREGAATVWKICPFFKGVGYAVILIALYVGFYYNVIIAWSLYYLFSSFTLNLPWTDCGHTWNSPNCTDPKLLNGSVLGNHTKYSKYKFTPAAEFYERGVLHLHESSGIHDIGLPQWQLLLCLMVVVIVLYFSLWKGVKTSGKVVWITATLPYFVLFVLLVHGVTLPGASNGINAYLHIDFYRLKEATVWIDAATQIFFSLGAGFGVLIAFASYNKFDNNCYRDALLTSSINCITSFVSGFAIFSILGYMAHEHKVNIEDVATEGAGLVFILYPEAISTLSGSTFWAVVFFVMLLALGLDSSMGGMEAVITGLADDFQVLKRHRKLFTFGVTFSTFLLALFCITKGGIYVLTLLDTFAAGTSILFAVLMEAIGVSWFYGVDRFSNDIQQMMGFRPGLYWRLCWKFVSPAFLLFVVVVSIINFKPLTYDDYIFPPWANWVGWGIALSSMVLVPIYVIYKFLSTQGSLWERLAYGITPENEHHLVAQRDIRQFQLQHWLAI

[3] = target: Sodium-dependent dopamine transporter (Homo sapiens, UniProt Q01959); assay: Inhibition of dopamine reuptake at DAT expressed in CHO-K1 cells; type: cell-based
Sequence of Sodium-dependent dopamine transporter (Q01959 whole entry): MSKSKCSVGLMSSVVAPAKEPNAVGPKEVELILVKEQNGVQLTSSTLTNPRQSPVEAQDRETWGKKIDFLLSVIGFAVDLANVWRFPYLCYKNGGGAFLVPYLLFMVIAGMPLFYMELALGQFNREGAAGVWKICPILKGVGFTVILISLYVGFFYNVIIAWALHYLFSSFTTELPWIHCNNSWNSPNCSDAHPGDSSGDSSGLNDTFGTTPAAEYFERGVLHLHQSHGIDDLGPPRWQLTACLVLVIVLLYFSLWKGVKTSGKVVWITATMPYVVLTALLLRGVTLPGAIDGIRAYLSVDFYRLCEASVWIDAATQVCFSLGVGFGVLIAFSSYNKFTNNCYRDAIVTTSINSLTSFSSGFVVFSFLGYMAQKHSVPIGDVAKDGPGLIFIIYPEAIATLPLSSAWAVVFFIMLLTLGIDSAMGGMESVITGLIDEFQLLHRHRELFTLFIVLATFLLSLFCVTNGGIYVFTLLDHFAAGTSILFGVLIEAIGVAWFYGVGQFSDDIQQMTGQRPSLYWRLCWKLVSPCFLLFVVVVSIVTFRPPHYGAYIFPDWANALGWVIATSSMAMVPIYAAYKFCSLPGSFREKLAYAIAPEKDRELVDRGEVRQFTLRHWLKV

[4] = Half life in human liver microsomes at 3 uM by LC-MS/MS analysis; type: ADME, Microsome
Procedure, shortened: (§1)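 Human or mouse liver microsomes (0.5 mg/mL) incubated with 3 μM compound at 37 °C. Reaction started with NADPH and stopped with methanol containing internal standard. Loss of compound followed over 45 min by LC-MS/MS. Peak area ratio to internal standard plotted against time and the slope of the line taken.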

[5] = Half life in mouse liver microsomes at 3 uM by LC-MS/MS analysis; type: ADME, Microsome; procedure, shortened: as §1
[6] = target: T1, CYP1A (Homo sapiens, UniProt P04798+P05177); assay: Inhibition of CYP1A in human liver microsomes by LC-MS/MS analysis; type: ADME, Microsome
T1 sequence (P04798 whole entry): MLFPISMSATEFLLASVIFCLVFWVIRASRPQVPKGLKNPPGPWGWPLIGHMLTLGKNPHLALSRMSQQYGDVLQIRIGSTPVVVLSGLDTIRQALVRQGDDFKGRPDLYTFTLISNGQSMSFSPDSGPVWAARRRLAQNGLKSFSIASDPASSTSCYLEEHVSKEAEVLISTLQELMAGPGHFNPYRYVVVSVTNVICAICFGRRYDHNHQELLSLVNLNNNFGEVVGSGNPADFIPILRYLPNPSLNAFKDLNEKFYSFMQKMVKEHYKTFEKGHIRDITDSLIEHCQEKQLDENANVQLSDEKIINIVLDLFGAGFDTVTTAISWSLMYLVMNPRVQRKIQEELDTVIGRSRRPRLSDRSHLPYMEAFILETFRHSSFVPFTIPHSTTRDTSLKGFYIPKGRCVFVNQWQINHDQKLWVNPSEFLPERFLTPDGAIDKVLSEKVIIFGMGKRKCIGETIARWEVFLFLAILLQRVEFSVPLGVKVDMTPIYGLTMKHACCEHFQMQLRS
T1 sequence (P05177 whole entry): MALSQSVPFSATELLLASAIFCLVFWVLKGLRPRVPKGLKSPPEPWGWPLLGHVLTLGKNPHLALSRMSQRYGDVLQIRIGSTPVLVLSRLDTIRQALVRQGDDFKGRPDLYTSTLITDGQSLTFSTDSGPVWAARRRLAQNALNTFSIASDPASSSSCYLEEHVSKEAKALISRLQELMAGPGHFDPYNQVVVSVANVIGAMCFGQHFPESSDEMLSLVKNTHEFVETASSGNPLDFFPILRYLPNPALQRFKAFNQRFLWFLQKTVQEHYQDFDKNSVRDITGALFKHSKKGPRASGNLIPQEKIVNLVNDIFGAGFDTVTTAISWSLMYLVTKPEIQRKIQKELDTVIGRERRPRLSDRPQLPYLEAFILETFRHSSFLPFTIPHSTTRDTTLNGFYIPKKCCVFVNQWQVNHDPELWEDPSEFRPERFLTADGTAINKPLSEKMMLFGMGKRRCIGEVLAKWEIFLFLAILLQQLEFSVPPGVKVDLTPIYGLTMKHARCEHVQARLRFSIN
Procedure, shortened: (§2)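 Human liver microsomes incubated with isoform-specific substrates and compound, typically 0.1–25 μM. Metabolite formation read by LC-MS/MS, […]. IC50 calculated from the decrease in metabolite formation relative to vehicle control.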

[7] = target: Cytochrome P450 2C9 (Homo sapiens, UniProt P11712); assay: Inhibition of CYP2C9 in human liver microsomes by LC-MS/MS analysis; type: ADME, Microsome; procedure, shortened: as §2
Sequence of Cytochrome P450 2C9 (P11712 whole entry): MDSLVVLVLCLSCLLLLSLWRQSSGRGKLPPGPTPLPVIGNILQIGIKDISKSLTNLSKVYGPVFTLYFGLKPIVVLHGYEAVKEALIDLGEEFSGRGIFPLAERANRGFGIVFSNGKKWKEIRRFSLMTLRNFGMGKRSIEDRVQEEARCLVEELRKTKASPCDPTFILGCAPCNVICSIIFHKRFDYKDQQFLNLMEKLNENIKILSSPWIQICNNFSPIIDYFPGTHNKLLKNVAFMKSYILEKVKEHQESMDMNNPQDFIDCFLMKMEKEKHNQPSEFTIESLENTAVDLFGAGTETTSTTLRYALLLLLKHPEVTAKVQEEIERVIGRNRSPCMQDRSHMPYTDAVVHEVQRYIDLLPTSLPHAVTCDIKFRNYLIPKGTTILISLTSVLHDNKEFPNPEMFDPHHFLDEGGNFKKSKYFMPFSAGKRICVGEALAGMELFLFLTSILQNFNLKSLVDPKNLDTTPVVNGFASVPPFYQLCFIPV

[8] = target: Cytochrome P450 2C19 (Homo sapiens, UniProt P33261); assay: Inhibition of CYP2C19 in human liver microsomes by LC-MS/MS analysis; type: ADME, Microsome; procedure, shortened: as §2
Sequence of Cytochrome P450 2C19 (P33261 whole entry): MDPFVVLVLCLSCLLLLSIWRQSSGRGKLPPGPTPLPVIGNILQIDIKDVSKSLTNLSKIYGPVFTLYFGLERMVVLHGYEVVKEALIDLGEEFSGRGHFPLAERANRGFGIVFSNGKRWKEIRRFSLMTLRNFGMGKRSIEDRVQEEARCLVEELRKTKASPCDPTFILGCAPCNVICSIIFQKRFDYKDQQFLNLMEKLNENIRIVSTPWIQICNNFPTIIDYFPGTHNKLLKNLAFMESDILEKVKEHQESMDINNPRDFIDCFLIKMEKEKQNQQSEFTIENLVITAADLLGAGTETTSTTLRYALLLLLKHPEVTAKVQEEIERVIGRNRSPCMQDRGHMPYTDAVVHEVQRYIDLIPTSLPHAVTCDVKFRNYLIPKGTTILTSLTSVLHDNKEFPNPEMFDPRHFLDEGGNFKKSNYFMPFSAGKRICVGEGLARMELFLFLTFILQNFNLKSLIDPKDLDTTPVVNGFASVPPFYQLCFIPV

[9] = target: Cytochrome P450 2D6 (Homo sapiens, UniProt P10635); assay: Inhibition of CYP2D6 in human liver microsomes by LC-MS/MS analysis; type: ADME, Microsome; procedure, shortened: as §2
Sequence of Cytochrome P450 2D6 (P10635 whole entry): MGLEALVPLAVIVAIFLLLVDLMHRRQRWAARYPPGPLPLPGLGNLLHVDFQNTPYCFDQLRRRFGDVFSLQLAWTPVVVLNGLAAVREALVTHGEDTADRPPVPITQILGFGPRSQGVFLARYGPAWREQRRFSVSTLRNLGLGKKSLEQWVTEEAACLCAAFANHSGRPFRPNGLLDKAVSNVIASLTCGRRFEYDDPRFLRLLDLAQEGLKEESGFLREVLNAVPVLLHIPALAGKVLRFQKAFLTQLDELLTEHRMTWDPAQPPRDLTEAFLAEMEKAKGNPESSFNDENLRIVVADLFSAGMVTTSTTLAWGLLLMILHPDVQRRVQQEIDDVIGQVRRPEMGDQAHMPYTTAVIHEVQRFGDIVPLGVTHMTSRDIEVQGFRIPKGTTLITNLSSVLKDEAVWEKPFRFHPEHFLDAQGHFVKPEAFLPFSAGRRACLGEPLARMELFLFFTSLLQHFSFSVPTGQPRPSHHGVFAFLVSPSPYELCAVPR

[10] = target: Cytochrome P450 3A4 (Homo sapiens, UniProt P08684); assay: Inhibition of CYP3A4 in human liver microsomes by LC-MS/MS analysis; type: ADME, Microsome; procedure, shortened: as §2
Sequence of Cytochrome P450 3A4 (P08684 whole entry): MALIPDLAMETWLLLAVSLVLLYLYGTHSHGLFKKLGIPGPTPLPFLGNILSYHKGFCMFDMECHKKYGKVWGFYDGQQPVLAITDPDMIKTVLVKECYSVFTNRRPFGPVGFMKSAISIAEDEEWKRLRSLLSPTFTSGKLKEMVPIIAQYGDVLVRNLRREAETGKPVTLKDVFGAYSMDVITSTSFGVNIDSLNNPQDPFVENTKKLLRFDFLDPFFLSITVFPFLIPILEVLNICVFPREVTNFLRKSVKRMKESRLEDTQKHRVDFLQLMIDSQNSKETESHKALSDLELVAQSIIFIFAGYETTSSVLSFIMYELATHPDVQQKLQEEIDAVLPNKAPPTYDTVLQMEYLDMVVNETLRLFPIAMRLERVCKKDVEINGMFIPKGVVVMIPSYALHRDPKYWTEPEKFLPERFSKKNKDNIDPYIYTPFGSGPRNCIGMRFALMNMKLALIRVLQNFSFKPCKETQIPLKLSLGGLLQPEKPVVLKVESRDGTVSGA

[11] = target: Voltage-gated inwardly rectifying potassium channel KCNH2 (Homo sapiens, UniProt Q12809); assay: Inhibition of human ERG expressed in CHO cells by high throughput single cell planar patch clamp method; type: cell-based
Sequence of Voltage-gated inwardly rectifying potassium channel KCNH2 (Q12809 whole entry): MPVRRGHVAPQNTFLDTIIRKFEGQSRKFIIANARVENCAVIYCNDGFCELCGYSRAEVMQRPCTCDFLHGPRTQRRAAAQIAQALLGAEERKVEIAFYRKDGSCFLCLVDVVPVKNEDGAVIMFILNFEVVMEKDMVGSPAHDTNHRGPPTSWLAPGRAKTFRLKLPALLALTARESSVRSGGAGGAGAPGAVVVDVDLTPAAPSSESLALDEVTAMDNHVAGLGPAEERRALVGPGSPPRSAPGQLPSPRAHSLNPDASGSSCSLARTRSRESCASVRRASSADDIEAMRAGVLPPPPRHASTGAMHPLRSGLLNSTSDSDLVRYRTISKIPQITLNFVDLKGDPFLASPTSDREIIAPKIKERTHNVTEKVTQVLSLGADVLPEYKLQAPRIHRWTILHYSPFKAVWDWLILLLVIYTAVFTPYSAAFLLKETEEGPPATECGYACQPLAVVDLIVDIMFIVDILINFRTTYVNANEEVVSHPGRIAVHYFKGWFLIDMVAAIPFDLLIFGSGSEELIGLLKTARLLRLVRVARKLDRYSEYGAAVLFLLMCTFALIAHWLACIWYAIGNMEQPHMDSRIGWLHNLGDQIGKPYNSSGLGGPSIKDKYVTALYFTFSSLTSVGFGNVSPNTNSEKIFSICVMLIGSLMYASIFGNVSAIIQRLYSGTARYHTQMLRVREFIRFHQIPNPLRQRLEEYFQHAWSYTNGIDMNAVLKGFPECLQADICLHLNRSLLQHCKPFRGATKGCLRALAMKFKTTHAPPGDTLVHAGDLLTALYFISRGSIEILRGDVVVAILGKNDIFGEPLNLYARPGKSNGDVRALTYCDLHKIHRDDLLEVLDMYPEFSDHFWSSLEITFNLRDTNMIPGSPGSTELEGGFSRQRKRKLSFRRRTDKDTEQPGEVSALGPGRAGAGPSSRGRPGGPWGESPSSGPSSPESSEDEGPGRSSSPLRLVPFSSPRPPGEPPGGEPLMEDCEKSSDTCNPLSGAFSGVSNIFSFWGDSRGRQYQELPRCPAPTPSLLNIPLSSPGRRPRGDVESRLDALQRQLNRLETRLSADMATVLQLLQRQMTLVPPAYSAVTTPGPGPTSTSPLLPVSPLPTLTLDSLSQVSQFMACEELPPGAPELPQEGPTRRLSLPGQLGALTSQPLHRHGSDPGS

[12] = test system: Mus musculus; assay: Antidepressant activity in mouse assessed as reduction of immobility time at 10 mg/kg, po after 60 mins by tail suspension test relative to control; type: functional; design: scale not given: the % may be the effect or the level left
Procedure, shortened: (§3)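 Mouse tail suspension test, male mice (10–12 per group, blind). Single oral dose in 5% transcutol in saline, 60 min pretreatment. Immobility recorded automatically for 5 min. Compared with vehicle group. Desipramine 100 mg/kg PO used as reference. One-way ANOVA with Dunnett's post test, p < 0.05.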

[13] = test system: Mus musculus; assay: Antidepressant activity in mouse assessed as reduction of immobility time at 30 mg/kg, po after 60 mins by tail suspension test relative to control; type: functional; design: scale not given: the % may be the effect or the level left; procedure, shortened: as §3
[14] = test system: Mus musculus; assay: Antidepressant activity in mouse assessed as reduction of immobility time at 100 mg/kg, po after 60 mins by tail suspension test relative to control; type: functional; design: scale not given: the % may be the effect or the level left; procedure, shortened: as §3
[15] = test system: Mus musculus; assay: Antidepressant activity in po dosed mouse assessed as reduction of immobility time after 60 mins by tail suspension test; type: functional, organism-based; procedure, shortened: as §3
[16] = test system: Plasma; assay: Plasma concentration in mouse at 3 mg/kg, po; type: ADME, organism-based; design: dose 3 mg/kg, route oral; settings: in vivo
Procedure, shortened: (§4)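 Male mice dosed orally at 3, 10 or 30 mg/kg in 5% transcutol/saline, 60 min before the tail suspension test. Terminal whole brain (ng/g) and plasma (ng/mL) samples taken from the test animals. Brain/plasma ratio derived from these levels.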

[17] = test system: Brain; assay: Drug level in mouse brain at 3 mg/kg, po; type: ADME, organism-based; design: dose 3 mg/kg, route oral; settings: in vivo; procedure, shortened: as §4
[18] = test system: Plasma; assay: Plasma concentration in mouse at 10 mg/kg, po; type: ADME, organism-based; design: dose 10 mg/kg, route oral; settings: in vivo; procedure, shortened: as §4
[19] = test system: Brain; assay: Drug level in mouse brain at 10 mg/kg, po; type: ADME, organism-based; design: dose 10 mg/kg, route oral; settings: in vivo; procedure, shortened: as §4
[20] = test system: Plasma; assay: Plasma concentration in mouse at 30 mg/kg, po; type: ADME, organism-based; design: dose 30 mg/kg, route oral; settings: in vivo; procedure, shortened: as §4
[21] = test system: Brain; assay: Drug level in mouse brain at 30 mg/kg, po; type: ADME, organism-based; design: dose 30 mg/kg, route oral; settings: in vivo; procedure, shortened: as §4
[22] = test system: Mus musculus; assay: Toxicity in mouse assessed as increase of spontaneous locomotor activity at 30 mg/kg, po measured for 5 mins; type: organism-based; design: dose 30 mg/kg, route oral; settings: in vivo
[23] = Ratio of drug level in brain to plasma in po dosed mouse; type: ADME, organism-based; settings: brain and plasma, read-out: BPR; procedure, shortened: as §4
[24] = test system: Plasma; assay: Plasma concentration in mouse assessed as (3aR,6aS)-3a-(3,4-dichlorophenyl)octahydrocyclopenta[c]pyrrole level at 3 mg/kg, po; type: ADME, organism-based; design: dose 3 mg/kg, route oral; settings: in vivo; procedure, shortened: as §4
[25] = test system: Brain; assay: Drug level in mouse brain assessed as (3aR,6aS)-3a-(3,4-dichlorophenyl)octahydrocyclopenta[c]pyrrole level at 3 mg/kg, po; type: ADME, organism-based; design: dose 3 mg/kg, route oral; settings: in vivo; procedure, shortened: as §4
[26] = test system: Plasma; assay: Plasma concentration in mouse assessed as (3aR,6aS)-3a-(3,4-dichlorophenyl)octahydrocyclopenta[c]pyrrole level at 10 mg/kg, po; type: ADME, organism-based; design: dose 10 mg/kg, route oral; settings: in vivo; procedure, shortened: as §4
[27] = test system: Brain; assay: Drug level in mouse brain assessed as (3aR,6aS)-3a-(3,4-dichlorophenyl)octahydrocyclopenta[c]pyrrole level at 10 mg/kg, po; type: ADME, organism-based; design: dose 10 mg/kg, route oral; settings: in vivo; procedure, shortened: as §4
[28] = test system: Plasma; assay: Plasma concentration in mouse assessed as (3aR,6aS)-3a-(3,4-dichlorophenyl)octahydrocyclopenta[c]pyrrole level at 30 mg/kg, po; type: ADME, organism-based; design: dose 30 mg/kg, route oral; settings: in vivo; procedure, shortened: as §4
[29] = test system: Brain; assay: Drug level in mouse brain assessed as (3aR,6aS)-3a-(3,4-dichlorophenyl)octahydrocyclopenta[c]pyrrole level at 30 mg/kg, po; type: ADME, organism-based; design: dose 30 mg/kg, route oral; settings: in vivo; procedure, shortened: as §4

Sequence of Sodium-dependent serotonin transporter (P31645 whole entry): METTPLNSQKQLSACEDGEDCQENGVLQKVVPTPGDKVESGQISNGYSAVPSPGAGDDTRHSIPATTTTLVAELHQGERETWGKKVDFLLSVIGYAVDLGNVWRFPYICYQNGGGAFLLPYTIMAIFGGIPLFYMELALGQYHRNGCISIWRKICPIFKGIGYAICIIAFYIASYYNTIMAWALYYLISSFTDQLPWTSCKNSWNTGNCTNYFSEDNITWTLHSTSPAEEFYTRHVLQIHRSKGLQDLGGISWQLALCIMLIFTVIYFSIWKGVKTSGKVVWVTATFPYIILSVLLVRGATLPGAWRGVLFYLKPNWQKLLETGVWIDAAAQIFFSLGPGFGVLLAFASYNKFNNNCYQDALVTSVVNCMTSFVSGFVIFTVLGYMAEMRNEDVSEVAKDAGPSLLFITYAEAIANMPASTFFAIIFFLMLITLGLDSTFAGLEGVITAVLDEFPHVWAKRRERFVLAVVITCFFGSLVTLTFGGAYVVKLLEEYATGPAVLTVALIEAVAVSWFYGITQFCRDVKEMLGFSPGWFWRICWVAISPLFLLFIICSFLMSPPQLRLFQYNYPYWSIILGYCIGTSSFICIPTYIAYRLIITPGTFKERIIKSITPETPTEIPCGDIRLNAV

CCN1C[C@@H]2CCCC[C@]2(c2ccc(Cl)c(Cl)c2)C1 (single isomer, unassigned)
IC50 [1]: 0.0692 µM
IC50 [2]: 0.038 µM
IC50 [3]: 0.01 µM
half-life at 3 µM [4]: 55 min
half-life at 3 µM [5]: 33 min
IC50 [6]: 4.23 µM
IC50 [7]: > 5 µM
IC50 [8]: > 25 µM
IC50 [9]: 2.92 µM
IC50 [10]: > 5 µM
IC50 [11]: 4.33 µM

CN1C[C@H]2CCCC[C@@]2(c2ccc(Cl)c(Cl)c2)C1 (single isomer, unassigned)
IC50 [1]: 0.00977 µM
IC50 [2]: 0.0562 µM
IC50 [3]: 0.055 µM
half-life at 3 µM [4]: 125 min
half-life at 3 µM [5]: 45 min
IC50 [6]: > 25 µM
IC50 [7]: > 25 µM
IC50 [8]: 11.9 µM
IC50 [9]: 1.1 µM
IC50 [10]: 6.5 µM
IC50 [11]: 4.14 µM
Activity [12]: 13%
Activity [13]: 16%
Activity [14]: 28%
Activity [15]: Dose-dependent effect
Cp [16]: 14 ng/mL
Drug uptake [17]: 294 ng/g
Cp [18]: 50 ng/mL
Drug uptake [19]: 1054 ng/g
Cp [20]: 181 ng/mL
Drug uptake [21]: 4203 ng/g
Activity [22]: Non-toxic
Kp [23]: 5
Cp [24]: 114 ng/mL
Drug uptake [25]: 440 ng/g
Cp [26]: 417 ng/mL
Drug uptake [27]: 1878 ng/g
Cp [28]: 1228 ng/mL
Drug uptake [29]: 6193 ng/g

CN1C[C@@H]2CCCC[C@]2(c2ccc(Cl)c(Cl)c2)C1
IC50 [1]: 0.107 µM
IC50 [2]: 0.141 µM
IC50 [3]: 0.0141 µM
half-life at 3 µM [4]: 62 min
half-life at 3 µM [5]: 35 min
IC50 [6]: 3 µM
IC50 [7]: > 25 µM
IC50 [8]: > 25 µM
IC50 [9]: 8 µM
IC50 [10]: 5.28 µM
IC50 [11]: 2.32 µM

Clc1ccc([C@@]23CCC[C@@H]2CNC3)cc1Cl [listing 1 of 2 here]
Activity [15]: Dose-dependent effect

Clc1ccc([C@]23CCCC[C@H]2CNC3)cc1Cl
IC50 [1]: 0.0977 µM
IC50 [2]: 0.178 µM
IC50 [3]: 0.457 µM
half-life at 3 µM [4]: > 300 min
half-life at 3 µM [5]: > 300 min
IC50 [6]: 7.96 µM
IC50 [7]: > 25 µM
IC50 [8]: > 25 µM
IC50 [9]: 2.65 µM
IC50 [10]: 8.39 µM
IC50 [11]: 6.48 µM

CCN1C[C@H]2CCCC[C@@]2(c2ccc(Cl)c(Cl)c2)C1
IC50 [1]: 0.0457 µM
IC50 [2]: 0.0269 µM
IC50 [3]: 0.0251 µM
half-life at 3 µM [4]: 68 min
half-life at 3 µM [5]: 52 min
IC50 [6]: > 25 µM
IC50 [7]: > 5 µM
IC50 [8]: 17.9 µM
IC50 [9]: 0.25 µM
IC50 [10]: > 5 µM
IC50 [11]: 4.73 µM

Clc1ccc([C@]23CCC[C@H]2CNC3)cc1Cl (single isomer, unassigned)
IC50 [1]: 0.501 µM
IC50 [2]: 0.209 µM
IC50 [3]: 0.141 µM
half-life at 3 µM [4]: 22 min
half-life at 3 µM [5]: 56 min
IC50 [6]: 0.53 µM
IC50 [7]: 4.01 µM
IC50 [8]: 1.9 µM
IC50 [9]: 2.47 µM
IC50 [10]: 9.17 µM
IC50 [11]: 6.4 µM

Clc1ccc([C@@]23CCC[C@@H]2CNC3)cc1Cl [listing 2 of 2 here]
IC50 [1]: 0.049 µM
IC50 [2]: 0.107 µM
IC50 [3]: 0.123 µM
half-life at 3 µM [4]: 262 min
half-life at 3 µM [5]: 91 min
IC50 [6]: 18.7 µM
IC50 [7]: > 25 µM
IC50 [8]: 11.9 µM
IC50 [9]: 6.96 µM
IC50 [10]: > 5 µM
IC50 [11]: 5.28 µM

Clc1ccc([C@@]23CCCC[C@@H]2CNC3)cc1Cl
IC50 [1]: 0.0912 µM
IC50 [2]: 0.204 µM
IC50 [3]: 0.0832 µM
half-life at 3 µM [4]: > 300 min
half-life at 3 µM [5]: > 300 min
IC50 [6]: 6.14 µM
IC50 [7]: > 25 µM
IC50 [8]: > 25 µM
IC50 [9]: 7.93 µM
IC50 [10]: 12.8 µM
IC50 [11]: 3.64 µM
